From ChEMBL document CHEMBL1153005, “Synthesis and biological evaluation of curcumin-like diarylpentanoid analogues for anti-inflammatory, antioxidant and anti-tyrosinase activities” (Eur J Med Chem, 2009)

What was measured:
RAW264.7 [1] = assay: Antiinflammatory activity in mouse RAW264.7 cells assessed as inhibition of IFN-gamma/LPS-stimulated nitric oxide production after 17 to 20 hrs by Griess assay; format: functional, cell-based
How it was run: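 RAW 264.7 cells were grown in DMEM with 10% FBS and 1% penicillin/streptomycin (5% CO₂, 37 °C). At 80–90% confluency they were scraped and seeded at 5 × 10⁴ cells/well. Nitrite was measured by Griess assay, and % NO inhibition was taken relative to the IFN-γ/LPS control. Results are the mean ± S.E.M. of three experiments; IC₅₀ values were computed from these.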

Tyrosinase = molecular target: T1, Tyrosinase (Homo sapiens, UniProt P14679); assay: Inhibition of tyrosinase
T1 sequence (P14679 whole entry): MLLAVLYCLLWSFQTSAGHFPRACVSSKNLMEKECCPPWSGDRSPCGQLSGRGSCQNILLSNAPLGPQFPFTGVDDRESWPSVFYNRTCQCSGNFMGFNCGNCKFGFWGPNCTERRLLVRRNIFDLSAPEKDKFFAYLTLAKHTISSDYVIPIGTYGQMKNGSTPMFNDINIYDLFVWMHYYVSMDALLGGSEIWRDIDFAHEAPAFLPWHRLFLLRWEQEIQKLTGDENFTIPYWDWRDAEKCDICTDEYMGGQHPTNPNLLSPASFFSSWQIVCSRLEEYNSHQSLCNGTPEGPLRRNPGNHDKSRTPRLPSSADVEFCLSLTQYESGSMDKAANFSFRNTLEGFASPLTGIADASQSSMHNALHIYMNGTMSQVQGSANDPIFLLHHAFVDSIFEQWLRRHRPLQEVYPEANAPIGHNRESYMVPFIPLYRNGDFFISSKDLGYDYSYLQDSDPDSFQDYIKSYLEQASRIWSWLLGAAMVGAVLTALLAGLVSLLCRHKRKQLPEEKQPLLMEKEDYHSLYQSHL

[2] = Antioxidant activity assessed as nitric oxide scavenging activity after 60 min by Griess assay; format: functional
How it was run: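 Sodium nitroprusside (10 mM) was incubated alone or with test compounds (7.81–500) for 60 min under light exposure. Nitrite in the mixture was measured by Griess assay, and % NO scavenging was calculated from OD versus the control. Results are the mean ± S.E.M. of three runs; IC₅₀ values were calculated.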

[3] = test system: Radical scavenging activity; assay: Antioxidant activity assessed as DPPH free radical scavenging activity after 30 mins; format: functional
How it was run: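 Compound stocks were made in 100% DMSO and serially diluted from 7.81 to 500. DPPH (1 mg/ml in methanol) was added, and plates were shaken gently and kept in the dark for 30 min. Absorbance was read at 517 nm, and % scavenging was calculated versus the control. Results are the mean ± S.E.M. of three runs; IC₅₀ values were calculated.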

[4] = Cytotoxicity against HEMn cells; format: cell-based; details: human
RAW264.7 [5] = assay: Cytotoxicity against IFN-gamma/LPS-stimulated mouse RAW264.7 cells assessed as cell viability at 50 uM after 17 to 20 hrs by MTT assay; format: cell-based; details: raw264.7, 50 µM
How it was run: (§1)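 RAW 264.7 cells were cultured and seeded as for the NO assay. In the MTT read-out, cells were incubated for 4 h at 37 °C under 5% CO₂. Formazan was dissolved in DMSO and absorbance read at 570 nm. Viability (%) = OD sample / OD control × 100. Results are the mean ± S.E.M. of three experiments.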

RAW264.7 [6] = assay: Cytotoxicity against IFN-gamma/LPS-stimulated mouse RAW264.7 cells assessed as cell viability at 25 uM after 17 to 20 hrs by MTT assay; format: cell-based; details: raw264.7, 25 µM; how it was run: as §1
[7] = Mus musculus, RAW264.7, read-out: IC50

| Compound | IC50 (RAW264.7 [1]; raw264.7) | IC50 (Tyrosinase; read-out: IC50) | IC50 ([2]; read-out: IC50) | IC50 ([3]; read-out: IC50) | IC50 (RAW264.7 [1]; [7]) | IC50 [2] | IC50 [3] | IC50 (Tyrosinase) | further results |
| --- | --- | --- | --- | --- | --- | --- | --- | --- | --- |
| COc1cc(/C=C/C(=O)/C=C/c2ccc(O)c(OC)c2)ccc1O | Not Active | > 250 µM | > 500 µM | 257 µM |  |  |  |  |  |
| O=C(/C=C/c1ccc(O)cc1)/C=C/c1ccc(O)cc1 | Not Active | 79 µM | > 500 µM | > 500 µM |  |  |  |  | Activity [4]: Toxic |
| COc1ccc(/C=C/C(=O)/C=C/c2ccc(OC)cc2F)c(F)c1 |  | > 250 µM |  |  | 33.1 µM | Not Active | Not Active |  |  |
| CC1(C)N([O])C(c2ccccc2)=[N+]([O-])C1(C)C |  |  | 0.57 µM |  |  |  |  |  |  |
| O=C(/C=C/c1ccc(F)cc1)/C=C/c1ccc(F)cc1 | Not Active | > 250 µM |  |  |  | Not Active | Not Active |  |  |
| COc1ccc(OC)c(/C=C/C(=O)/C=C/c2cc(OC)ccc2OC)c1 |  |  |  |  | 13.6 µM | Not Active | Not Active | Not Active | Activity (RAW264.7 [5]): Toxic |
| O=C(/C=C/c1ccccc1O)/C=C/c1ccccc1O |  |  | > 500 µM | > 500 µM | 10.2 µM |  |  | Not Active | Activity (RAW264.7 [6]): Toxic; Activity (RAW264.7 [5]): Toxic |
| COc1cc(/C=C/C(=O)CC(=O)/C=C/c2ccc(O)c(OC)c2)ccc1O [CURCUMIN] |  |  | > 500 µM | 110 µM | 20.4 µM |  |  | Not Active |  |
| COC(=O)[C@@H](N)CCCNC(=N)N[N+](=O)[O-] [L-NAME] |  |  |  |  | 27.1 µM |  |  |  |  |
| O=c1c(O)c(-c2ccc(O)c(O)c2)oc2cc(O)cc(O)c12 [QUERCETIN] |  |  |  | 41.8 µM |  | Not Active |  |  |  |
